LANA-H2B inh – blocks KSHV LANA binding to histone H2A/H2B. Q9QR71. actives 0.6% (n = 320,000). inhibition, % (no concentration beside the values). cell-free LANA-H2A/H2B peptide, fluorescence polarization; in the data active means inhibition mostly above about 10%, no sharp cut-off; inactive means mostly below about 6.7%
HKDC1 inhibitor – blocks human hexokinase HKDC1 activity; Q2TB90; recombinant HKDC1, G6PDH/diaphorase resazurin coupled fluorescence; inhibition, % at 20 µM; actives 0.16% (n = 340,000);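 active means inhibition above about 35% when tested at 20 µM, limit read from the data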;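 further: plate controls were DMSO wells with enzyme for no effect and DMSO wells lacking enzyme for full effect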
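test system = in-house recombinant HK5 (HKDC1) enzyme | amount = HKDC1 at 5 µg/mL | control set = DMSO-enzyme wells negative, buffer-substituted wells positive | compound = one dose of 20 µM, 1% DMSO | schedule = reaction time 90 min, room temperature, protected from light | technique = resorufin fluorescence at 613 nm | reagent = glucose with 1 mM ATP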
ATG4B inhibitor – ATG4B (human) cysteine protease inhibition | AID 504462 | actives 0.51% (n = 340,000) | inhibition, % at 8.33 µM | ATG4B cleavage of LC3-PLA2, NBD-HPC fluorescence, 1 h; in the data active means inhibition above about 40%
HDAC3 inhib – human HDAC3 inhibition. O15379. recombinant HDAC3, fluorogenic peptide/trypsin coupled, fluorescence. inhibition, % at 8.3 µM. actives 0.15% (n = 320,000). AID 2718; in the data active means inhibition above about 26%, passing the limit was not always enough
Target sequence (O15379 whole entry, looked up): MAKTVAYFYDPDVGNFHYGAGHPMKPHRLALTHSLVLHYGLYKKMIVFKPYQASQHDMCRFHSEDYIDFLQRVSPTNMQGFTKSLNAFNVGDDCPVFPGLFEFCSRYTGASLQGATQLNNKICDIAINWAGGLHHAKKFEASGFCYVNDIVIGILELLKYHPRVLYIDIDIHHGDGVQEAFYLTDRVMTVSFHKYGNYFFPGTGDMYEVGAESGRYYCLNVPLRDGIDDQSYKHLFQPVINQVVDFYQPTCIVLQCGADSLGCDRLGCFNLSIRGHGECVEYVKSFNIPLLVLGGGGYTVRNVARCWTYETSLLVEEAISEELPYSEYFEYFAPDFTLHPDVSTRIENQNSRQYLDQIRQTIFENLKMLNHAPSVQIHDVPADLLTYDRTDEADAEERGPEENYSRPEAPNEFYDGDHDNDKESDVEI
AI-2 QS modul – Vibrio harveyi AI-2 quorum sensing modulation | Vibrio harveyi JMH597 AI-2 luminescence/OD600 ratio, 9 h; active compounds read low; strain lacks LuxN and CqsS sensors; 0 = neutral-control median | activity change, % at 7.5 µM | actives 0.4% (n = 300,000); in the data active means activity change below about -75%, passing the limit was not always enough;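 further: luminescence divided by OD600 gain over 9 h not by final OD600 alone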
A1 inh – inhibitors of the anti-apoptotic protein A1, read as caspase activation | MEF A1-2A-BIM cells, Caspase-Glo 3/7 luminescence, 3 h; percent of clofoctol response, vehicle zero | caspase activation, % (no concentration beside the values) | actives 0.066% (n = 330,000) | AID 2462;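 active means over half of replicate activation scores above 10%, or exactly half above 10 with the replicate mean above 10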
* hit, by the source's call; ! = not confirmed by another sample. Most compounds without a hit are left out; they make up all but 1.8% or so of the library.

Results for Cc1c(C(=O)NN)nc2ccccn12 ?
LANA-H2B inh: -0.7; HKDC1 inhibitor: -4.9; ATG4B inhibitor: 5.8; HDAC3 inhib: 2.5; AI-2 QS modul: -1.8; A1 inh: -0.2

Results for CCc1nnc2n1N=C(c1ccc(Cl)cc1)CS2 ?
LANA-H2B inh: 0.0; HKDC1 inhibitor: -4.2; ATG4B inhibitor: -4.0; HDAC3 inhib: 1.5; AI-2 QS modul: 19.4; A1 inh: 0.8

Results for CC1(O)CC(C)(C)C(C#N)C(=O)N1 (stereo not given) ?
HKDC1 inhibitor: -6.8; ATG4B inhibitor: -1.3

Results for COc1cc(NS(=O)(=O)c2cc(NC(C)=O)ccc2OC)c(OC)cc1NC(=O)c1ccccc1 ?
HKDC1 inhibitor: 1.2; ATG4B inhibitor: -6.3

How did C=CC[C@@H](CC(=O)N(CCO)Cc1ccccc1)C(=O)N[C@@H](COC(=O)[C@H](CC=C)CC(=O)OC(C)(C)C)Cc1c[nH]c2ccccc12 do in these assays?
LANA-H2B inh: 3.7; HKDC1 inhibitor: 0.9; ATG4B inhibitor: 9.8; HDAC3 inhib: 32.9*; A1 inh: 1.6

How did C=Cc1c(C)c2cc3[nH]c(cc4nc(cc5nc(cc1[nH]2)C(C)=C5CCC(=O)O)C(CCC(=O)O)=C4C)c(C)c3C=C do in these assays?
LANA-H2B inh: -2.2; HKDC1 inhibitor: 2.6; ATG4B inhibitor: 48.2*!; HDAC3 inhib: -0.9; AI-2 QS modul: 41.0; A1 inh: 0.6

How did CCc1ccc(C(=O)Nn2cnc3ccccc3c2=O)cc1 do in these assays?
LANA-H2B inh: -2.6; HKDC1 inhibitor: -2.8; ATG4B inhibitor: 5.5; HDAC3 inhib: 1.9; AI-2 QS modul: -80.3*; A1 inh: 0.1

How did CCCCc1nnc(NC(=O)C(C)Sc2nc(C)cc(=O)[nH]2)s1 (stereo not given) do in these assays?
LANA-H2B inh: 12.3*; HKDC1 inhibitor: 0.9; ATG4B inhibitor: -0.9; HDAC3 inhib: -2.6; AI-2 QS modul: 18.7; A1 inh: 0.0

How did CC(C)c1nnc(NC(=O)Cc2cccs2)s1 do in these assays?
LANA-H2B inh: 1.9; HKDC1 inhibitor: -4.2; ATG4B inhibitor: -1.3; HDAC3 inhib: -6.0; AI-2 QS modul: 32.1; A1 inh: 0.1

What do the screens show for `COCCCNC(=O)C(=O)Nc1cc2c3c(c1)CCC(=O)N3CCC2`?
LANA-H2B inh: -0.1; HKDC1 inhibitor: 1.9; ATG4B inhibitor: 15.4; HDAC3 inhib: 0.5; AI-2 QS modul: 15.2; A1 inh: 0.4

How did O=C(N/N=C/c1coc2ccc(Cl)cc2c1=O)c1ccc(O)cc1 do in these assays?
LANA-H2B inh: -1.2; HKDC1 inhibitor: 10.7; ATG4B inhibitor: 13.9; HDAC3 inhib: 96.9*; AI-2 QS modul: 14.6; A1 inh: 0.6

What do the screens show for `COc1cc2c(cc1OC)C(C)=NC1(CCCCC1)C2`?
LANA-H2B inh: 8.0*; HKDC1 inhibitor: -4.7; ATG4B inhibitor: -11.2; AI-2 QS modul: 27.0; A1 inh: 0.1

What do the screens show for `O=C1CCC(=O)c2ccc3c4c(ccc1c24)CC3`?
HKDC1 inhibitor: 5.0; ATG4B inhibitor: -3.1

What do the screens show for `COCCSc1nnc(NC(=O)C2CC(=O)N(CCc3ccc(F)cc3)C2)s1` (stereo not given)?
LANA-H2B inh: -11.5; HKDC1 inhibitor: 1.9; ATG4B inhibitor: -6.1; HDAC3 inhib: -4.2; AI-2 QS modul: 17.2; A1 inh: 1.1

What do the screens show for `O=C(NCCc1c[nH]c2ccccc12)c1cnc2n(c1=O)CCS2`?
LANA-H2B inh: 0.3; HKDC1 inhibitor: 3.3; ATG4B inhibitor: 6.1; HDAC3 inhib: 7.6; AI-2 QS modul: 20.0; A1 inh: 0.5

How did CCCCCCOc1ccc(/C(N)=N/O)cc1 do in these assays?
LANA-H2B inh: -1.1; HKDC1 inhibitor: -5.5; ATG4B inhibitor: 3.5; HDAC3 inhib: 5.8; AI-2 QS modul: -21.1; A1 inh: -2.7

How did COc1ccc(-c2nc3cnccn3c2NCc2ccccc2)cc1SC1CCCCC1 do in these assays?
LANA-H2B inh: -5.1; HKDC1 inhibitor: 4.1; ATG4B inhibitor: 1.1; HDAC3 inhib: 29.5*; AI-2 QS modul: 19.5; A1 inh: 0.1

Results for C=CCOc1c(Cl)cc(CNc2nccs2)cc1OC ?
LANA-H2B inh: 0.4; HKDC1 inhibitor: -3.7; ATG4B inhibitor: -4.9; HDAC3 inhib: 0.8; AI-2 QS modul: 2.2; A1 inh: -0.3

Results for CC(=O)Nc1ccc(OCC(=O)c2cc(C)ccc2C)cc1 ?
LANA-H2B inh: 19.3*; HKDC1 inhibitor: -4.0; ATG4B inhibitor: -6.3; HDAC3 inhib: -2.8; AI-2 QS modul: 13.7; A1 inh: 0.2

What do the screens show for `COc1ccc(CCN2CCC(Nc3nc4ccccc4n3Cc3ccc(F)cc3)CC2)cc1`?
LANA-H2B inh: 13.9*; HKDC1 inhibitor: -3.3; ATG4B inhibitor: -7.6; HDAC3 inhib: 0.7; AI-2 QS modul: 18.4; A1 inh: 0.3

What do the screens show for `CC(Nc1nc(-c2ccc3c(c2)NC(=O)CO3)cs1)c1ccccc1` (stereo not given)?
LANA-H2B inh: 2.4; HKDC1 inhibitor: -11.2; ATG4B inhibitor: -5.0; HDAC3 inhib: 35.6*; AI-2 QS modul: 17.9; A1 inh: 0.0

What do the screens show for `COc1cc(C)ccc1OCc1cc(C(=O)N2CCN(C)C[C@@H]2c2ccccc2)no1`?
LANA-H2B inh: -0.2; HKDC1 inhibitor: 3.2; ATG4B inhibitor: -1.4; HDAC3 inhib: 2.2; AI-2 QS modul: 10.6; A1 inh: -0.1

How did NC1=NN=C(c2ccc3c(c2)OCCO3)CS1 do in these assays?
LANA-H2B inh: 4.9; HKDC1 inhibitor: -6.6; ATG4B inhibitor: -6.0; HDAC3 inhib: 49.5*; AI-2 QS modul: 5.0; A1 inh: -6.0

What do the screens show for `N#CCCN(CCC#N)C(=O)C1c2ccccc2Oc2ccccc21`?
LANA-H2B inh: 114.0*; HKDC1 inhibitor: -2.6; ATG4B inhibitor: 0.2; HDAC3 inhib: -0.4; AI-2 QS modul: 7.4; A1 inh: -1.3

How did Cc1ccc(S(=O)(=O)NCCCNS(C)(=O)=O)cc1 do in these assays?
LANA-H2B inh: 3.9; HKDC1 inhibitor: -2.7; ATG4B inhibitor: 0.2; HDAC3 inhib: -2.2; AI-2 QS modul: 19.5; A1 inh: 0.4

Results for CCN1CCN(C(=O)C2c3cc(OC)c(OC)cc3C(=O)N(C)C2c2ccc(SC)cc2)CC1 (stereo not given) ?
LANA-H2B inh: -7.5; HKDC1 inhibitor: -16.2; ATG4B inhibitor: -4.6; HDAC3 inhib: 28.2*; AI-2 QS modul: 12.2; A1 inh: 0.2

How did C/C=C/C=C/C(=O)N1CC2(CC(c3cccc(NC(=O)CCCCC)c3)=NO2)C[C@H]1C(N)=O (stereo not given in full) do in these assays?
LANA-H2B inh: -2.1; HKDC1 inhibitor: 5.3; ATG4B inhibitor: -9.0; HDAC3 inhib: 60.8*; AI-2 QS modul: 13.9; A1 inh: -0.2
